Laboratory results published in ChEMBL document CHEMBL3745678, “Novel β-Carboline/Hydroxamic Acid Hybrids Targeting Both Histone Deacetylase and DNA Display High Anticancer Activity via Regulation of the p53 Signaling Pathway” (J Med Chem, 2015).
Calls of active or inactive are those of the source. The rule behind the calls is not given here.

What was measured:
HCT-116 [1] = assay: Induction of DNA damage in human HCT116 cells assessed as histone H2AX phosphorylation at S139 after 12 hrs by western blot analysis; format: functional, cell-based
Summary of the method: (§1)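 DNA-damage marker. HCT116 cells treated 12 h with compound or vehicle. Lysates immunoblotted with anti-H2AX S139ph, and β-actin served as the control. Relative levels were obtained by densitometric scanning; means ± SD of three separate experiments.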

HCT-116 [2] = assay: Induction of DNA damage in human HCT116 cells assessed as histone H2AX phosphorylation at S139 at 1 to 5 uM after 12 hrs by western blot analysis; format: functional, cell-based; summary of the method: as §1
[3] = target: Cellular tumor antigen p53 (Homo sapiens) (UniProt P04637); assay: Induction of p53 activation in human HCT116 cells assessed as upregulation of p21 expression at 1 to 5 uM after 12 hrs by western blot analysis; format: cell-based; details: HCT-116
Sequence of Cellular tumor antigen p53 (Homo sapiens) (P04637 whole entry, looked up): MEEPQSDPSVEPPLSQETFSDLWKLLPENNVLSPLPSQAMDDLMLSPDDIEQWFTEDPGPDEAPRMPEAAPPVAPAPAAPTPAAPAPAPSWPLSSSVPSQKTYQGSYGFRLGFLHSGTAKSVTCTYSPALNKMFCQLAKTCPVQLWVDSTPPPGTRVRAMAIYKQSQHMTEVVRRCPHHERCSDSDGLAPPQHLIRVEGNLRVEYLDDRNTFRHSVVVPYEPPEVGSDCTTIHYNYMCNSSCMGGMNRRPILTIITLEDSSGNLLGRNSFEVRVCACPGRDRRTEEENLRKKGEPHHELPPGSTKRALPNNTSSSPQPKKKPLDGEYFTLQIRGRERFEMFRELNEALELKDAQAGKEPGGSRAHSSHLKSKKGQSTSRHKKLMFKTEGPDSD
Summary of the method: (§2)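 HCT116 cells exposed 12 h to compound or vehicle, then lysed on ice in PBS with 1% NP-40, 0.5% deoxycholate, 0.1% SDS and protease inhibitors. Up to 50 µg protein run on SDS-PAGE and immunoblotted for phospho-p53 (Ser15), p53 and p21. Bands quantified by densitometry against β-actin; mean ± SD of three experiments.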

Histone deacetylase = assay: Inhibition of HDAC in human HeLa cell nuclear extract using Boc-Lys (Ac)-AMC as substrate after 60 mins by fluorometric analysis; format: cell-based
[4] = Antiproliferative activity against human HCT116 cells assessed as cell viability after 48 hrs by MTT assay; format: functional, cell-based, HCT-116; details: for IC50: Homo sapiens, HCT-116, 48 h
[5] = Antiproliferative activity against human SW620 cells assessed as cell viability after 48 hrs by MTT assay; format: functional, cell-based; details: SW-620, 48 h
LoVo = assay: Antiproliferative activity against human LoVo cells assessed as cell viability after 48 hrs by MTT assay; format: functional, cell-based
SW480 = assay: Antiproliferative activity against human SW480 cells assessed as cell viability after 48 hrs by MTT assay; format: functional, cell-based; details: SW480, 48 h
HCT-116 [6] = assay: Potency index, ratio of SAHA IC50 to compound IC50 for human HCT116 cells; format: functional
Summary of the method: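 HCT116 cells seeded at 10^4 cells/ml and adhered overnight, then treated 48 h over a concentration series with 0.1% DMSO as control. MTT readout; IC50 derived from inhibition % = (1 − OD treated/OD control) × 100, three independent measurements. Index = SAHA IC50 ÷ compound IC50.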

Histone deacetylase 1 = Histone deacetylase 1 (Homo sapiens, UniProt Q13547); assay: Inhibition of recombinant human HDAC1 using Boc-Lys (Ac)-AMC as substrate after 60 mins by fluorometric analysis
Sequence of Histone deacetylase 1 (Q13547 whole entry): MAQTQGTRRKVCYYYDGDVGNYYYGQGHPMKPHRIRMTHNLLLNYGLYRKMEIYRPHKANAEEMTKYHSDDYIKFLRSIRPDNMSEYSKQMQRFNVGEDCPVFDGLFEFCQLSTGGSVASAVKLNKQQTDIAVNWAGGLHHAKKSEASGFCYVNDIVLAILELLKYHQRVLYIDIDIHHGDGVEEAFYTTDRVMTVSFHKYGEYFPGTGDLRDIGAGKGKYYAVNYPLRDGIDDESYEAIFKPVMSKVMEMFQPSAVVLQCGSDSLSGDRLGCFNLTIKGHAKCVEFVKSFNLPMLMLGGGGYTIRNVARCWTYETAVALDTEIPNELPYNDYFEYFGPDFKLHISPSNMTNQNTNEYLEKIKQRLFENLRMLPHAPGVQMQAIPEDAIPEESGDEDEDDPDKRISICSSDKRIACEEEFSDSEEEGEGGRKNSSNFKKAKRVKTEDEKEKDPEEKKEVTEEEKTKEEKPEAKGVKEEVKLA

[7] = target: T1, Protein deacetylase HDAC6 (Homo sapiens, UniProt Q9UBN7); assay: Inhibition of recombinant human HDAC6 using Boc-Lys (Ac)-AMC as substrate after 60 mins by fluorometric analysis
T1 sequence (Q9UBN7 whole entry): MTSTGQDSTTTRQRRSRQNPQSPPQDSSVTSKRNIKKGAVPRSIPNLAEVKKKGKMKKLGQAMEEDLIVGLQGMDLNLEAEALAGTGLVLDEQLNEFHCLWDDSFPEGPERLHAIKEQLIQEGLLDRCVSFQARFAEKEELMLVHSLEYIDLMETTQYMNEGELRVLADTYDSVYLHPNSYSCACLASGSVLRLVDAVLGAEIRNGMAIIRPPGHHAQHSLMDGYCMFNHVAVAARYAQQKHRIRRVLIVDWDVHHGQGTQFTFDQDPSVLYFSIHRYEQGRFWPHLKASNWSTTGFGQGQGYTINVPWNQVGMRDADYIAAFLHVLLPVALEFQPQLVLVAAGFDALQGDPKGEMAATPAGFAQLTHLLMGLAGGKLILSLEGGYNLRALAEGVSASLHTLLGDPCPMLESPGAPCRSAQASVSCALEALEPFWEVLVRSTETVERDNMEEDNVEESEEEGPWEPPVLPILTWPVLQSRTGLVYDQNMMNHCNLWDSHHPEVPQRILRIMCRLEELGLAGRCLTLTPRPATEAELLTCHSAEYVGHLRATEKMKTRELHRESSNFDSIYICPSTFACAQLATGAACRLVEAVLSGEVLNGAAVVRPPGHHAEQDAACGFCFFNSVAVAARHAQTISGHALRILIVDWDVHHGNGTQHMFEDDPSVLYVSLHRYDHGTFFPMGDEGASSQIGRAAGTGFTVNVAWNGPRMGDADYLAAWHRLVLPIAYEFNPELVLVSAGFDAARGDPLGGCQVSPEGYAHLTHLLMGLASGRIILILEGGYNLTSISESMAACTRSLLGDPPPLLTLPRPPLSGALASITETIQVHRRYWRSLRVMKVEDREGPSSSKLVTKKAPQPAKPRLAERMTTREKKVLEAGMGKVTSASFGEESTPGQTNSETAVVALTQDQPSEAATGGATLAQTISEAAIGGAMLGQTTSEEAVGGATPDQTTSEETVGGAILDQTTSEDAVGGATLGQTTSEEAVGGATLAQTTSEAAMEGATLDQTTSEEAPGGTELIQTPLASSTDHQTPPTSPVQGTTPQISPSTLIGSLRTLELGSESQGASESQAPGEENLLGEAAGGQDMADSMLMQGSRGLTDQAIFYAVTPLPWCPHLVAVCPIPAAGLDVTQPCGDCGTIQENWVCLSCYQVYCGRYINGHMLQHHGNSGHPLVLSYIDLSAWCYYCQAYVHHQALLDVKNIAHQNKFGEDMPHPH

Histone deacetylase 8 = target: T2, Histone deacetylase 8 (Homo sapiens, UniProt Q9BY41); assay: Inhibition of recombinant human HDAC8 using Boc-Lys (Ac)-AMC as substrate after 60 mins by fluorometric analysis
T2 sequence (Q9BY41 whole entry): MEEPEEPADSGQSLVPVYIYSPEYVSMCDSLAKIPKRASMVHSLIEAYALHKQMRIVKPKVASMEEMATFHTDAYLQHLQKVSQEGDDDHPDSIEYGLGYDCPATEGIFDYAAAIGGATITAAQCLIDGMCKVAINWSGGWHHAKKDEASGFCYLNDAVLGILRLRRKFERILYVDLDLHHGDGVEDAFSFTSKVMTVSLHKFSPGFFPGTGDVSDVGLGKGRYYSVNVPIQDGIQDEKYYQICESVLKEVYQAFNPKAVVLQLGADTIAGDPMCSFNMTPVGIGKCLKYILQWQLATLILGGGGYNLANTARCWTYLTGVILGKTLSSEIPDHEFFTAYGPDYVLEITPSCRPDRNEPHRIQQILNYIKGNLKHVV

HCT-116 [8] = assay: Induction of DNA damage in human HCT116 cells assessed as histone H2AX phosphorylation at S139 at 20 uM after 12 hrs by western blot analysis; format: functional, cell-based
Summary of the method: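 HCT116 cells treated for 12 h, then lysed on ice in PBS with 1% Nonidet P-40, 0.5% sodium deoxycholate, 0.1% SDS and protease inhibitors. Up to 50 µg protein run on SDS-PAGE and blotted to PVDF. Probed overnight at 4 °C with anti-H2AX S139ph, with ECL detection. Band intensity scanned relative to β-actin, three separate experiments.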

[9] = target: Cellular tumor antigen p53 (Homo sapiens) (UniProt P04637); assay: Activation of p53 in human HCT116 cell at 0.1 to 5 uM after 12 hrs by western blot analysis; format: cell-based; details: HCT-116; summary of the method: as §2
[10] = target: Cellular tumor antigen p53 (Homo sapiens) (UniProt P04637); assay: Activation of p53 in human HCT116 cells assessed as p53 phosphorylation at ser15 residue at 0.1 to 5 uM after 12 hrs by western blot analysis; format: cell-based; details: HCT-116; summary of the method: as §2
[11] = target: Cellular tumor antigen p53 (Homo sapiens) (UniProt P04637); assay: Induction of p53 activation in human HCT116 cells assessed as upregulation of p21 expression at 0.1 to 5 uM after 12 hrs by western blot analysis; format: cell-based; details: HCT-116; summary of the method: as §2
[12] = Antitumor activity against human HCT116 cells xenografted in BALB/c mouse assessed as tumor weight at 90 mg/kg, po measured twice per week over 22 days (reference value: 1.38 +/- 0.13 g); format: functional, HCT-116
[13] = Cytotoxicity against rat IEC-18 cells assessed as survival after 48 hrs by MTT assay; format: cell-based
Summary of the method: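 HCT116 and rat IEC-18 cells incubated 48 h over a 0–5 µM range. Viability measured by MTT and expressed as % of control. GI50 taken from the inhibition curves; three independent experiments.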

HCT-116 [14] = assay: Induction of apoptosis in human HCT116 cells at 5 uM after 48 hrs by annexin V-FITC/propidium iodide staining-based flow cytometric analysis; format: functional
Summary of the method: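 HCT116 cells cultured overnight, then exposed in triplicate for 48 h to 0.1, 1.0 or 5.0 µM, SAHA 5.0 µM or vehicle. Stained with FITC-Annexin V/PI for 15 min at room temperature.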

HCT-116 [15] = assay: Induction of PARP cleavage in human HCT116 cells at 1 to 5 uM after 48 hrs by western blot analysis; format: functional, cell-based
Summary of the method: (§3)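 HCT116 cells treated 48 h with or without compound. Western blots probed for Bax, Bcl-2, cleaved caspase-3 and PARP. Band intensities relative to β-actin by densitometry; means ± SD from three separate experiments.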

HCT-116 [16] = assay: Induction of caspase-3 cleavage in human HCT116 cells at 1 to 5 uM after 48 hrs by western blot analysis; format: functional, cell-based; summary of the method: as §3

With COc1ccc(-c2nc(NC(=O)NCCCC(=O)NO)cc3c4ccccc4n(C)c23)cc1 the Activity (HCT-116 [1]) was “Dose-dependent effect”, the Activity (HCT-116 [2]) was “Active” and the Activity [3] was “Active”. For the same compound, the IC50 (Histone deacetylase) was 0.51 µM, the IC50 [4] was 1.33 µM and the IC50 [5] was 1.93 µM. It also gave an IC50 (LoVo) of 3.02 µM, an IC50 (SW480) of 3.15 µM and a Ratio IC50 (HCT-116 [6]) of 4. It also gave an IC50 (Histone deacetylase 1) of 0.24 µM, an IC50 [7] of 0.15 µM and an IC50 (Histone deacetylase 8) of 0.57 µM.
In the case of COc1ccc2c(c1)[nH]c1c(C)nccc12 [HARMINE], the Activity (HCT-116 [8]) is reported as “Active”, the IC50 (Histone deacetylase) is reported as over 10 µM and the IC50 [4] is reported as 46.7 µM. The IC50 [5] was 42.8 µM and the IC50 (LoVo) was 53.2 µM.
For O=C(CCCCCCC(=O)Nc1ccccc1)NO [VORINOSTAT], the Activity (HCT-116 [2]) was “Active”, the Activity [9] was “inactive” and the Activity [10] was “inactive”. For the same compound, the Activity [11] was “Active”, the Activity [12] was 0.62 g and the GI50 [4] was 4.64 µM. For the same compound, the GI50 at 48 h [13] was 9.95 µM, the Activity (HCT-116 [14]) was 34.3% and the Activity (HCT-116 [15]) was “Active”. The Activity (HCT-116 [16]) was “Active”.
